Experimental data reported in ChEMBL document CHEMBL3286368, “Delayed and Prolonged Histone Hyperacetylation with a Selective HDAC1/HDAC2 Inhibitor” (ACS Med Chem Lett, 2014).

How the values were obtained:
[1] = Drug metabolism in human hepatocytes assessed as glucuronide conjugate level; format: ADME, cell-based, Hepatocyte
Mus musculus [2] = experiment: Inhibition of HDAC in CD1 nu/nu mouse tumor xenografted with human HCT116 cells assessed as plasma drug level causing increase in H2BK5 acetylation at 100 mg/kg, po bid after 48 hrs by ELISA; format: functional, HCT-116
[3] = Volume of distribution at steady state in rhesus monkey at 0.5 mg/kg, iv; format: ADME, organism-based, Macaca mulatta; set-up: dose 0.5 mg/kg, route intravenous; settings: in vivo, read-out: Vdss
How it was run: (§1)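 Intravenous dosing at 5 (mouse), 2 (rat), 0.5 (dog) and 0.5 (monkey) mg/kg. Plasma clearance, steady-state volume of distribution and half-life derived from the plasma profile.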

Mus musculus [4] = experiment: Inhibition of HDAC in CD1 nu/nu mouse tumor xenografted with human HCT116 cells assessed as plasma drug level causing increase in H2BK5 acetylation at 67 mg/kg, po tid after 8 hrs by ELISA; format: functional, HCT-116
[5] = Cmax in CD1 nu/nu mouse xenografted with human HCT116 cells at 875 mg/kg, po administered biweekly for 3 weeks; format: ADME, organism-based, HCT-116; set-up: dose 875 mg/kg, route oral; settings: in vivo
How it was run: (§2)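 HCT116 cells (5 × 10^6 per mouse) injected subcutaneously into the right flank of CD1 nu/nu mice. Once tumors reached ~325 mm3, mice were randomized into groups of 12 and dosed orally for 21 days, once daily (qd) or biweekly (biw). Vehicle was 40% v/v PEG-400 plus 25% w/v HPβCD at 20 μL/g.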

[6] = AUC (0 to 24 hrs) in CD1 nu/nu mouse xenografted with human HCT116 cells at 50 mg/kg, po qd for 3 weeks; format: ADME, organism-based, HCT-116; set-up: time < 24 hr, dose 50 mg/kg, route oral; settings: in vivo
How it was run: (§3)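 HCT116 cells (5 × 10^6/mouse) injected sc into right flank of CD1 nu/nu mice; at ~325 mm3 tumors, randomized into groups of 12. Oral dosing 21 days, once daily or biweekly, in 40% v/v PEG-400 and 25% w/v HPβCD at 20 μL/g. […] Tumor size by caliper.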

Mus musculus [7] = experiment: Inhibition of HDAC in CD1 nu/nu mouse tumor xenografted with human HCT116 cells assessed as plasma drug level causing increase in H2BK5 acetylation at 100 mg/kg, po bid after 8 hrs by ELISA; format: functional, HCT-116
[8] = Half life in rhesus monkey at 0.5 mg/kg, iv; format: ADME, organism-based, Macaca mulatta; set-up: dose 0.5 mg/kg, route intravenous; settings: in vivo; how it was run: as §1
Mus musculus [9] = experiment: Inhibition of HDAC in CD1 nu/nu mouse tumor xenografted with human HCT116 cells assessed as plasma drug level causing increase in H2BK5 acetylation at 100 mg/kg, po bid after 4 hrs by ELISA; format: functional, HCT-116
[10] = Drug metabolism in human hepatocytes assessed as carboxylic acid level; format: ADME, cell-based, Hepatocyte
[11] = Volume of distribution at steady state in Sprague-Dawley rat at 2 mg/kg, iv; format: ADME, organism-based; set-up: dose 2 mg/kg, route intravenous; settings: in vivo, read-out: Vdss; how it was run: as §1
[12] = Volume of distribution at steady state in beagle dog at 0.5 mg/kg, iv; format: ADME, organism-based, Canis lupus familiaris; set-up: dose 0.5 mg/kg, route intravenous; settings: in vivo, read-out: Vdss; how it was run: as §1
Canis familiaris = experiment: Dose normalized AUC in beagle dog at 1 mg/kg, po; format: ADME, organism-based, Canis lupus familiaris; set-up: dose 1 mg/kg, route oral; settings: in vivo
[13] = AUC (0 to 24 hrs) in CD1 nu/nu mouse xenografted with human HCT116 cells at 100 mg/kg, po qd for 3 weeks; format: ADME, organism-based, HCT-116; set-up: time < 24 hr, dose 100 mg/kg, route oral; settings: in vivo; how it was run: as §3
Mus musculus [14] = experiment: Inhibition of HDAC in CD1 nu/nu mouse tumor xenografted with human HCT116 cells assessed as plasma drug level causing increase in H2BK5 acetylation at 200 mg/kg, po qd after 24 hrs by ELISA; format: functional, HCT-116
[15] = Cmax in CD1 nu/nu mouse xenografted with human HCT116 cells at 100 mg/kg, po qd for 3 weeks; format: ADME, organism-based, HCT-116; set-up: dose 100 mg/kg, route oral; settings: in vivo; how it was run: as §2
[16] = Half life in CD-1 mouse at 5 mg/kg, iv; format: ADME, organism-based; set-up: dose 5 mg/kg, route intravenous; settings: in vivo; how it was run: as §1
Mus musculus [17] = experiment: Unbound Cmax in 3 week po dosed CD1 nu/nu mouse xenografted with human HCT116 cells; format: ADME, organism-based, HCT-116; settings: in vivo, 504 h
[18] = Drug metabolism in dog hepatocytes assessed as hydrolysis of oxazolidinone group; format: ADME, cell-based, Canis lupus familiaris, Hepatocyte
in vivo [19] = settings: CD1 nu/nu, mouse, po, 50 mg/kg
[20] = Oral bioavailability in beagle dog at 1 mg/kg; format: ADME, organism-based, Canis lupus familiaris; settings: in vivo
[21] = Oral bioavailability in Sprague-Dawley rat at 4 mg/kg; format: ADME, organism-based; settings: in vivo
[22] = Volume of distribution at steady state in CD-1 mouse at 5 mg/kg, iv; format: ADME, organism-based; set-up: dose 5 mg/kg, route intravenous; settings: in vivo, read-out: Vdss; how it was run: as §1
[23] = AUC (0 to 24 hrs) in CD1 nu/nu mouse xenografted with human HCT116 cells at 525 mg/kg, po administered biweekly for 3 weeks; format: ADME, organism-based, HCT-116; set-up: time < 24 hr, dose 525 mg/kg, route oral; settings: in vivo; how it was run: as §3
[24] = Plasma clearance in rhesus monkey at 0.5 mg/kg, iv; format: ADME, organism-based, Macaca mulatta; set-up: dose 0.5 mg/kg, route intravenous; how it was run: as §1
[25] = Plasma clearance in Sprague-Dawley rat at 2 mg/kg, iv; format: ADME, organism-based; set-up: dose 2 mg/kg, route intravenous; how it was run: as §1
[26] = AUC (0 to 24 hrs) in CD1 nu/nu mouse xenografted with human HCT116 cells at 200 mg/kg, po qd for 3 weeks; format: ADME, organism-based, HCT-116; set-up: time < 24 hr, dose 200 mg/kg, route oral; settings: in vivo; how it was run: as §3
[27] = Cmax in CD1 nu/nu mouse xenografted with human HCT116 cells at 50 mg/kg, po qd for 3 weeks; format: ADME, organism-based, HCT-116; set-up: dose 50 mg/kg, route oral; settings: in vivo; how it was run: as §2
[28] = Plasma protein binding in CD-1 mouse at 2 uM; format: ADME, cell-free; settings: read-out: PPB (converted)
How it was run: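 Plasma protein binding measured in mouse, rat, dog and monkey plasma at 2 μM compound.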

[29] = AUC (0 to 24 hrs) in CD1 nu/nu mouse xenografted with human HCT116 cells at 350 mg/kg, po administered biweekly for 3 weeks; format: ADME, organism-based, HCT-116; set-up: time < 24 hr, dose 350 mg/kg, route oral; settings: in vivo; how it was run: as §3
Rhesus monkey = experiment: Dose normalized AUC in rhesus monkey at 1 mg/kg, po; format: ADME, organism-based, Macaca mulatta; set-up: dose 1 mg/kg, route oral; settings: in vivo
How it was run: (§4)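 Oral exposure, dose-normalized (μM·h·kg/mg), from a PK study also run with iv dosing (rat 2 mg/kg iv, 4 mg/kg po; monkey 0.5 mg/kg iv, 1 mg/kg po). Plasma clearance, Vdss, half-life and oral bioavailability also derived.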

in vivo [30] = settings: CD1 nu/nu, mouse, po, 150 mg/kg
Mus musculus [31] = experiment: Inhibition of HDAC in CD1 nu/nu mouse tumor xenografted with human HCT116 cells assessed as plasma drug level causing increase in H2BK5 acetylation at 200 mg/kg, po qd after 1 hr by ELISA; format: functional, HCT-116
[32] = Drug metabolism in human hepatocytes assessed as glucose conjugate level; format: ADME, cell-based, Hepatocyte
[33] = Drug metabolism in liver microsomes (unknown origin) assessed as CYP-mediated oxidation; format: ADME
Rattus norvegicus = experiment: Dose normalized AUC in Sprague-Dawley rat at 4 mg/kg, po; format: ADME, organism-based; set-up: dose 4 mg/kg, route oral; settings: in vivo; how it was run: as §4
in vivo [34] = settings: CD1 nu/nu, mouse, po, 100 mg/kg
HCT-116 = experiment: cells; format: functional, Homo sapiens
Mus musculus [35] = experiment: Inhibition of HDAC in CD1 nu/nu mouse tumor xenografted with human HCT116 cells assessed as plasma drug level causing increase in H2BK5 acetylation at 100 mg/kg, po bid after 24 hrs by ELISA; format: functional, HCT-116
[36] = AUC (0 to 24 hrs) in CD1 nu/nu mouse xenografted with human HCT116 cells at 875 mg/kg, po administered biweekly for 3 weeks; format: ADME, organism-based, HCT-116; set-up: time < 24 hr, dose 875 mg/kg, route oral; settings: in vivo; how it was run: as §3

Drug metabolism [1]: metabolite_notdetected | Vd [3]: 7.8 L/kg | Cmax [5]: 56.4 µM | AUC at 24 h [6]: 40 µM·h | half-life [8]: 7.1 h | Drug metabolism [10]: metabolite_notdetected | Vd [11]: 0.7 L/kg | Vd [12]: 2.2 L/kg | AUC/dose (Canis familiaris): 0.3 µM·kg·h/mg | AUC at 24 h [13]: 110 µM·h | Cmax [15]: 6.9 µM | half-life [16]: 2 h | fCmax (Mus musculus [17]): 240 nM | Drug metabolism [18]: metabolite_notdetected | concentration at 24 h (in vivo [19]): 0.9 µM | bioavailability [20]: 17% | bioavailability [21]: 28% | Vd [22]: 2.1 L/kg | AUC at 24 h [23]: 808 µM·h | clearance [24]: 27 mL/min/kg | clearance [25]: 3.6 mL/min/kg | AUC at 24 h [26]: 371 µM·h | Cmax [27]: 3.5 µM | fraction unbound at 2 µM [28]: 0.015 | AUC at 24 h [29]: 566 µM·h | AUC/dose (Rhesus monkey): 1.8 µM·kg·h/mg | concentration at 24 h (in vivo [30]): 3.3 µM | Drug metabolism [32]: metabolite_notdetected | Drug metabolism [33]: metabolite_notdetected | AUC/dose (Rattus norvegicus): 3 µM·kg·h/mg | concentration at 24 h (in vivo [34]): 0.5 µM | GI90 (HCT-116): 0.367 µM | AUC at 24 h [36]: 1220 µM·h
Compound: Nc1ccc(-c2cccs2)cc1NC(=O)c1ccc(N2CCC3(CC2)CNC(=O)O3)nc1
INH (Mus musculus [2]): 0.3 µM | INH (Mus musculus [4]): 8.2 µM | INH (Mus musculus [7]): 9.9 µM | INH (Mus musculus [9]): 9.6 µM | INH (Mus musculus [14]): 0.2 µM | INH (Mus musculus [31]): 11.9 µM | GI25 (HCT-116): 0.05 µM | GI75 (HCT-116): 0.188 µM | INH (Mus musculus [35]): 0.4 µM
